Source: PubChem BioAssay
Active and inactive are the calls of the source.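 The calls were made as follows, unless noted: active = viability at or below 10% of carrier control in both of two separate runs; inconclusive = viability at or below 10% in only one of the two runs; inactive = the rest.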

How the values were obtained:
[1] = biological target: Pantothenate synthetase (Mycobacterium tuberculosis (strain ATCC 25618 / H37Rv)) (UniProt P9WIL5); assay: Coupled enzyme confirmation of inhibitors against recombinant Mtb PanC (AID 375; call rule not given here;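 also: 0% = full reaction with vehicle and 100% = no enzyme background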); conditions: coupled enzyme assay; at 10 µM, stronger effect = higher value
Pantothenate synthetase (Mycobacterium tuberculosis (strain ATCC 25618 / H37Rv)), sequence (P9WIL5 whole entry, looked up): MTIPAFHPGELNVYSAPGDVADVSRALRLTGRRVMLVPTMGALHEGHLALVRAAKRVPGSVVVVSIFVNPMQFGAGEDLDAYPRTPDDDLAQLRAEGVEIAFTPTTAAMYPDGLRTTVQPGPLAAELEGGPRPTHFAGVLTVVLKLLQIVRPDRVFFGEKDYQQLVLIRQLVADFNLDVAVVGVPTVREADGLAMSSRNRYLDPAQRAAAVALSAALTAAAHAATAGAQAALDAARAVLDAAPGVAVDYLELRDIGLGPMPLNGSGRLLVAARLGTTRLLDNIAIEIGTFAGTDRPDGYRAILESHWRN

[2] = reduced viability of SK-BR-3 breast cancer cells – cell-based, 24 h, human, pilot screen (AID 572); conditions: SK-BR-3 viability, CellTiter-Glo luminescence, at 10 µM, stronger effect = lower value;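 also: compound exposure lasted between 18 and 24 h rather than exactly 24 h; 100% = carrier-treated control wells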
[3] = HUVEC growth inhibition – cell-based, human, primary screen (AID 575;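 active = viability at or below 30% in both replicate assays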;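 also: 100% = median of untreated cell wells with 0.1% DMSO on each plate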); conditions: HUVEC proliferation, CellTiter-Glo luminescence, 72 h; at 10 µM; stronger effect = lower value
Procedure, shortened: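 Material: primary human umbilical vein endothelial cells / Schedule: 72 h exposure, 37 °C, 5% CO2, 30 min RT equilibration / Signal: ATP-based CellTiter-Glo luminescent read / Read-out basis: percent of median DMSO-control luminescence / Control set: 32 DMSO-only cell-control wells (high), 32 MePR drug-control wells (low) per plate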

[4] = H69AR cell proliferation blockers – human, duplicate replicates, primary screen (AID 580;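 active = viability at or under a set limit in both replicates, limit being median viability minus 3 SD, cut at about 48% in these data, passing the limit was not always enough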;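 also: 100% = mean luminescence of untreated wells and 0% = no signal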); conditions: H69AR lung tumor cells viability, ATP luminescence, 72 h; at 10 µM; stronger effect = lower value
[5] = MRP1 drug-resistance reversers in H69AR cells – cell-based, doxorubicin co-treatment, pilot screen (AID 601;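 active = viability loss from added drug above about 55%, and viability with drug at most 40%, in both replicates, limit read from the data, passing the limit was not always enough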); conditions: CellTiter-Glo, 72 h, at 10 µM; for differential viability (reversal): stronger effect = higher value
[6] = yeast transport mutant growth inhibition pilot in 384-well plates, post-Golgi transport modulator project (AID 636; in the data active = inhibition above about 31%); conditions: absorbance 615 nm, about 18 h, stronger effect = higher value
[7] = growth suppression of yeast trafficking mutant, preliminary HTS, modulators of trafficking downstream of Golgi apparatus project, 1536-format plate, OD 615 nm (AID 637; in the data active = inhibition above about 30%); conditions: yeast transport mutant growth, absorbance 615 nm, 18 h; stronger effect = higher value
[8] = Her2 expression decrease, cell viability multiplex – SKBR3 breast tumor cells, AlphaScreen, ATP viability, primary screen (AID 461;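 active = Her2 level under about 52% in both replicate screens, with viability over 70% of control, limit read from the data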;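 as to Her2 level: lower value means less Her2 protein in the cells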;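 as to viability: percent of carrier control wells set as 100% viability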); conditions: SKBR3 Her2 protein level, 18-24 h, measured here: SKBR3 viability, ATP luminescence, at 10 µM
[9] = biological target: Receptor tyrosine-protein kinase erbB-2 (Homo sapiens) (UniProt P04626); assay: as above; conditions: 18-24 h, at 10 µM, stronger effect = lower value
Receptor tyrosine-protein kinase erbB-2 (Homo sapiens), sequence (P04626 whole entry, looked up): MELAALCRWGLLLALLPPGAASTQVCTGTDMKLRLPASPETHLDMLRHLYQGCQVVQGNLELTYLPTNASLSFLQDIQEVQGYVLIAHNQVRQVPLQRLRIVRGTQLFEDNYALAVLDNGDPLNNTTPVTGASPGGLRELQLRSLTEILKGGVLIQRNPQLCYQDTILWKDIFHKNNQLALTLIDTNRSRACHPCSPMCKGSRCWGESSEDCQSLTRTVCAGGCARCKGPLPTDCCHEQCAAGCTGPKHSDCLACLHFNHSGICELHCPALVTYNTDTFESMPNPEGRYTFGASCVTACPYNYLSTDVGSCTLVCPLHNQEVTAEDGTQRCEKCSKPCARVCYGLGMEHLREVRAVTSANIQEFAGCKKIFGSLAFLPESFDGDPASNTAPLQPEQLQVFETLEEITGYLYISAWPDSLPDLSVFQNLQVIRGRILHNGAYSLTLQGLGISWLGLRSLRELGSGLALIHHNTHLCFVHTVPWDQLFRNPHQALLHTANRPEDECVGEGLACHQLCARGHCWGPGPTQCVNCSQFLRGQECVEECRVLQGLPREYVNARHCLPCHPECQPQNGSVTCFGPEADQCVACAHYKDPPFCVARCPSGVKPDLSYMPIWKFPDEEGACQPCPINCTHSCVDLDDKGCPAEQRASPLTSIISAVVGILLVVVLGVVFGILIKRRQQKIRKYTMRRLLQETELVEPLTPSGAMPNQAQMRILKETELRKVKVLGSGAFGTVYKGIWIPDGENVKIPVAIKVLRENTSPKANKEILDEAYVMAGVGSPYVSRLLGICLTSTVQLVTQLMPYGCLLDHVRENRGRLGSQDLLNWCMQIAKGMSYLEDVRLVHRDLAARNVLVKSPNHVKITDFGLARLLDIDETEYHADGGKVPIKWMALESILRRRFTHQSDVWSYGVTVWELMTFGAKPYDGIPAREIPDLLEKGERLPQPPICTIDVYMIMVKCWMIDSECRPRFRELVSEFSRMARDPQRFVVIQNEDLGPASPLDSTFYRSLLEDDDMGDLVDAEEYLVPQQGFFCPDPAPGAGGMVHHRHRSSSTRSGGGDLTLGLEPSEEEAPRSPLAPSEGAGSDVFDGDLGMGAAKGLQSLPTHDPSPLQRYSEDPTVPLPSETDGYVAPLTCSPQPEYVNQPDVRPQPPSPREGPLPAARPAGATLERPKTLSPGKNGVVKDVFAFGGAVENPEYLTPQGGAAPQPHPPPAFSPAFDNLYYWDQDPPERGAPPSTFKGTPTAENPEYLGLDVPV

[10] = H69AR cells + 2 uM doxorubicin, measured here: viability with 2 uM doxorubicin, stronger effect = lower value
[11] = H69AR cells, compound alone cytotoxicity

In the case of `COC(=O)C1C2c3ccccc3OC1(C)N=c1s/c(=C/c3cnn(C)c3C)c(=O)n12` (centres undefined), the inhibition [1] is reported as 7% (inactive), the viability [2] is reported as 98% (inactive) and the viability [3] is reported as 83.4% (inactive). The viability [4] was 91.8% (inactive), the differential viability (reversal) ([5]; H69AR cells + 2 uM doxorubicin) was 2.92% (inactive) and the viability [5, 10] was 88.8%. The viability [5, 11] was 91.8%, the inhibition [6] was -0.81% (inactive) and the inhibition [7] was 8.18% (inactive).
In the case of `Cc1ccnc(-n2c(-c3ccco3)nc3ccccc3c2=O)c1`, the inhibition [1] is reported as 0% (inactive), the viability [2] is reported as 105% (inactive) and the viability [3] is reported as 107% (inactive). For the same molecule, the viability [4] was 99.8% (inactive), the differential viability (reversal) ([5]; H69AR cells + 2 uM doxorubicin) was 10.2% (inactive) and the viability [5, 10] was 89.6%. The viability [5, 11] was 99.8%, the inhibition [6] was -2.47% (inactive) and the inhibition [7] was 1.15% (inactive).
With `Nc1ccnn1C1CCNCC1` the inhibition [1] was 2% (inactive), the viability [8] was 88.5% and the Her2 level [9] was 105% (inactive). The viability [2] was 88.5% (inactive), the viability [3] was 97% (inactive) and the viability [4] was 107% (inactive). The differential viability (reversal) ([5]; H69AR cells + 2 uM doxorubicin) was 5.6% (inactive), the viability [5, 10] was 102% and the viability [5, 11] was 107%. The inhibition [6] was -4.25% (inactive) and the inhibition [7] was -2.06% (inactive).
For `C#CCN(C)C(C)Cc1ccccc1` (centres undefined), the inhibition [1] was 5% (inactive), the viability [2] was 115% (inactive) and the viability [3] was 88.3% (inactive). The viability [4] was 99.3% (inactive), the differential viability (reversal) ([5]; H69AR cells + 2 uM doxorubicin) was -5.18% (inactive) and the viability [5, 10] was 104%. The viability [5, 11] was 99.3%, the inhibition [6] was -0.26% (inactive) and the inhibition [7] was 2.33% (inactive).
For `O=c1[nH]c(=O)n(CCc2ccc(F)cc2)c(O)c1C=NCCCn1ccnc1`, the inhibition [1] was 0% (inactive), the viability [8] was 114% and the Her2 level [9] was 84% (inactive). For the same molecule, the viability [2] was 114% (inactive), the viability [3] was 99.5% (inactive) and the viability [4] was 102% (inactive). The differential viability (reversal) ([5]; H69AR cells + 2 uM doxorubicin) was 15.3% (inactive), the viability [5, 10] was 86.8% and the viability [5, 11] was 102%. The inhibition [6] was -4.8% (inactive) and the inhibition [7] was 3.28% (inactive).
For `CC(C)C(=O)N1CCN(CCN=Cc2c(O)n(C)c(=O)n(C)c2=O)CC1`, the inhibition [1] was 3% (inactive), the viability [8] was 100% and the Her2 level [9] was 116% (inactive). For the same molecule, the viability [2] was 100% (inactive), the viability [3] was 122% (inactive) and the viability [4] was 96.5% (inactive). The differential viability (reversal) ([5]; H69AR cells + 2 uM doxorubicin) was -0.17% (inactive), the viability [5, 10] was 96.7% and the viability [5, 11] was 96.5%. The inhibition [6] was -5.39% (inactive) and the inhibition [7] was -1.48% (inactive).
In the case of `Clc1ccc(CSC(Cn2ccnc2)c2ccc(Cl)cc2Cl)cc1` (centres undefined), the inhibition [1] is reported as 0% (inactive), the viability [8] is reported as 136% and the Her2 level [9] is reported as 59% (inactive). The viability [2] was 136% (inactive), the differential viability (reversal) ([5]; H69AR cells + 2 uM doxorubicin) was -14.6% (inactive) and the viability [5, 10] was 48.3%. It also gave a viability [5, 11] of 33.7%.
With `C=C1CC[C@@]2(O)[C@H]3Cc4ccc(O)c5c4[C@@]2(CCN3CC2CC2)[C@H]1O5` the inhibition [1] was 0% (inactive), the viability [2] was 101% (inactive) and the viability [3] was 95.2% (inactive). The viability [4] was 110% (inactive), the differential viability (reversal) ([5]; H69AR cells + 2 uM doxorubicin) was 14.7% (inactive) and the viability [5, 10] was 95.5%. The viability [5, 11] was 110%, the inhibition [6] was -1.43% (inactive) and the inhibition [7] was 6.83% (inactive).
With `Clc1ccc(COC(Cn2ccnc2)c2ccc(Cl)cc2Cl)c(Cl)c1` (centres undefined) the inhibition [1] was 2% (inactive), the viability [8] was 105% and the Her2 level [9] was 20% (active). For the same molecule, the viability [2] was 105% (inactive), the viability [3] was 9.27% (active) and the differential viability (reversal) ([5]; H69AR cells + 2 uM doxorubicin) was -27.5% (inactive). For the same molecule, the viability [5, 10] was 58.6% and the viability [5, 11] was 31%.
In the case of `O=c1[nH]c(=O)n(Cc2ccco2)c(O)c1C=NCCCn1ccnc1`, the inhibition [1] is reported as 0% (inactive), the viability [8] is reported as 88.5% and the Her2 level [9] is reported as 104% (inactive). The viability [2] was 88.5% (inactive), the viability [3] was 93.5% (inactive) and the viability [4] was 95.2% (inactive). For the same molecule, the differential viability (reversal) ([5]; H69AR cells + 2 uM doxorubicin) was 0.33% (inactive), the viability [5, 10] was 94.8% and the viability [5, 11] was 95.2%. The inhibition [6] was 0.77% (inactive) and the inhibition [7] was -3.33% (inactive).
In the case of `O=C(C1CCCN(c2nnc(-n3cccc3)s2)C1)N1CCC2(CC1)OCCO2` (centres undefined), the inhibition [1] is reported as 0% (inactive), the viability [2] is reported as 83% (inactive) and the viability [3] is reported as 109% (inactive). For the same molecule, the viability [4] was 94.3% (inactive), the differential viability (reversal) ([5]; H69AR cells + 2 uM doxorubicin) was 12.8% (inactive) and the viability [5, 10] was 81.6%. For the same molecule, the viability [5, 11] was 94.3%, the inhibition [6] was -7.33% (inactive) and the inhibition [7] was -5.09% (inactive).
For `Cc1[nH]c2c(Cl)cccc2c1CCN`, the inhibition [1] was 0% (inactive), the viability [8] was 97.5% and the Her2 level [9] was 85.5% (inactive). The viability [2] was 97.5% (inactive), the viability [3] was 84.4% (inactive) and the viability [4] was 13.2% (active). The differential viability (reversal) ([5]; H69AR cells + 2 uM doxorubicin) was -69.9% (inactive), the viability [5, 10] was 83.1% and the viability [5, 11] was 13.2%. The inhibition [6] was -4.67% (inactive) and the inhibition [7] was 5.9% (inactive).
In the case of `CCCCn1c(O)c(C=NC2CCCCC2N)c(=O)[nH]c1=O` (centres undefined), the inhibition [1] is reported as 0% (inactive), the viability [8] is reported as 128% and the Her2 level [9] is reported as 96.5% (inactive). For the same molecule, the viability [2] was 128% (inactive), the viability [3] was 92.6% (inactive) and the viability [4] was 79.3% (inactive). For the same molecule, the differential viability (reversal) ([5]; H69AR cells + 2 uM doxorubicin) was 4.94% (inactive), the viability [5, 10] was 74.4% and the viability [5, 11] was 79.3%. For the same molecule, the inhibition [6] was -2.6% (inactive) and the inhibition [7] was 1.43% (inactive).
For `Cc1cc(N2C(=O)C3CCCN3C2c2cccc(Cl)c2)no1` (centres undefined), the inhibition [1] was 4% (inactive), the viability [8] was 95% and the Her2 level [9] was 96.5% (inactive). The viability [2] was 95% (inactive), the viability [3] was 89.3% (inactive) and the viability [4] was 109% (inactive). The differential viability (reversal) ([5]; H69AR cells + 2 uM doxorubicin) was 21% (inactive), the viability [5, 10] was 88% and the viability [5, 11] was 109%. For the same molecule, the inhibition [6] was -0.13% (inactive) and the inhibition [7] was -0.97% (inactive).
With `O=C1CC(c2ccccc2)CC(O)=C1C=NCCN1CCN(C(=O)Cc2ccccc2)CC1` (centres undefined) the inhibition [1] was 0% (inactive), the viability [8] was 122% and the Her2 level [9] was 97% (inactive). The viability [2] was 122% (inactive), the viability [3] was 91.2% (inactive) and the viability [4] was 92.1% (inactive). For the same molecule, the differential viability (reversal) ([5]; H69AR cells + 2 uM doxorubicin) was -2.69% (inactive), the viability [5, 10] was 94.8% and the viability [5, 11] was 92.1%. The inhibition [6] was -0.26% (inactive) and the inhibition [7] was 11.5% (inactive).
For `c1ccc(C2CC3CC(c4ccco4)N2O3)cc1` (centres undefined), the inhibition [1] was 0% (inactive), the viability [8] was 93% and the Her2 level [9] was 89.5% (inactive). For the same molecule, the viability [2] was 93% (inactive), the viability [3] was 82.8% (inactive) and the viability [4] was 113% (inactive). For the same molecule, the differential viability (reversal) ([5]; H69AR cells + 2 uM doxorubicin) was 22.5% (inactive), the viability [5, 10] was 90.9% and the viability [5, 11] was 113%. The inhibition [6] was -0.4% (inactive) and the inhibition [7] was -7.74% (inactive).
